Experiment [1] deals with K562. Briefly: Antiproliferative activity against human K562 cells after 48 hrs by MTT assay. Format: functional, cell-based. The settings on record: K562, 48 h. The essentials:
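K562 suspension cells in RPMI-1640 with 10% FBS, 37 °C, 5% CO2. Seeded at 1.5×10^4 cells/well, exposed 48 h to final 50, 25, 10, 1 and 0.1 μM. MTT (5 mg/mL) added for 4 h at 37 °C. IC50 from the dose series.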
Background: Tetrazolium dyes change colour on reduction, which living cells bring about.

The target of experiment [2] is T1, DNA topoisomerase 1 (Homo sapiens) (UniProt P11387).
T1 sequence (whole entry): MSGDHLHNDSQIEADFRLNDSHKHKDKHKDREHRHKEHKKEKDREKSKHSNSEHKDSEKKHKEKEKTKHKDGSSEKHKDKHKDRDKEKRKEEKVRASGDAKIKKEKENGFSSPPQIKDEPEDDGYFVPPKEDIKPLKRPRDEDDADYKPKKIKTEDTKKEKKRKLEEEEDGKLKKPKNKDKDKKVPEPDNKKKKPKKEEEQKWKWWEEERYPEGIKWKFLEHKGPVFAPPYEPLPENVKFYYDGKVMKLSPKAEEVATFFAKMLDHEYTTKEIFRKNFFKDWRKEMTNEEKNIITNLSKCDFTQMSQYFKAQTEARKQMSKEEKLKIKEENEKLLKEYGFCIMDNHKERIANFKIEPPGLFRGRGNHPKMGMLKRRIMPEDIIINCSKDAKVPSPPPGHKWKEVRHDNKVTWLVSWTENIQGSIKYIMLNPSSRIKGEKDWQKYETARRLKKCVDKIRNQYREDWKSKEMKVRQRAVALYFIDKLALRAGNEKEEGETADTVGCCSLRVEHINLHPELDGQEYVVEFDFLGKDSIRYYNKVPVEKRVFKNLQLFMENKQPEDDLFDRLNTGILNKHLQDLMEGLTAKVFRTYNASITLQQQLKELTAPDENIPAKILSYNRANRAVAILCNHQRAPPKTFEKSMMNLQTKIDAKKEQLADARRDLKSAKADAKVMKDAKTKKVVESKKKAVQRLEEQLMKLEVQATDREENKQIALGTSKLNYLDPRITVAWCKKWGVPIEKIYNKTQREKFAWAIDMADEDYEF
Briefly: Inhibition of recombinant human Topo1-mediated relation of supercoiled pBR322 DNA at 50 uM after 30 mins by agarose gel electrophoresis. The essentials:
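pBR322 at 100 ng with 1.0 unit recombinant human topo I. Incubated 30 min at 37 °C in 35 mM Tris-HCl pH 8.0, 5 mM MgCl2, 72 mM KCl, 0.01% BSA, 2 mM spermidine and 5 mM DTT. Run on 1% agarose in TAE at 100 V for 25 min. EB-stained gel viewed under UV.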

The source made the active and inactive calls. No cut-off for these calls is given here.

By IC50 is commonly meant the concentration that gives 50% inhibition.

In the case of `Cc1cccc2c(=O)c3c(NCc4ccncc4)ccc(C(=O)NCCCN(C)C)c3[nH]c12`, half-maximal inhibition in experiment [1] (IC50) was put at 8.25 µM. In experiment [2], the inhibition entry was “Active”. The like results for `Cc1cccc2c(=O)c3c(NCc4ccccn4)ccc(C(=O)NCCN(C)C)c3[nH]c12` were, in that order, 1.71 µM and “Active”. The like results for `COc1cccc2c(=O)c3c(N(Cc4ccccn4)Cc4ccccn4)ccc(C(=O)NCCN(C)C)c3[nH]c12` were, in that order, 13.9 µM and “inactive”. For `COc1cccc2c(=O)c3c(NCCc4ccncc4)ccc(C(=O)NCCN(C)C)c3[nH]c12`, in experiment [1], inhibition was half-maximal at 3.08 µM (IC50). In addition, the inhibition entry in experiment [2] is “Active”. On to `CN(C)CCNC(=O)c1ccc(NCc2ccncc2)c2c(=O)c3cc(Cl)cc(Cl)c3[nH]c12`, for which it took 0.97 µM to reach half-maximal inhibition in experiment [1] (IC50). Besides, the inhibition entry in experiment [2] is “Active”.

For the molecule `COc1cccc2c(=O)c3c(NCc4ccncc4)ccc(C(=O)NCCN(C)C)c3[nH]c12`, in experiment [1], it took 1.36 µM to reach half-maximal inhibition (IC50). Further, the inhibition result in experiment [2] was “Active”.

For `COc1cccc2c(=O)c3c(NCc4ccccn4)ccc(C(=O)NCCCN(C)C)c3[nH]c12`, 6.12 µM corresponded to half-maximal inhibition in experiment [1] (IC50). In addition, the inhibition entry in experiment [2] was “Active”. The like results for `COc1cccc2c(=O)c3c(N(Cc4ccccn4)Cc4ccccn4)ccc(C(=O)NCCCN(C)C)c3[nH]c12` were, in that order, 13.5 µM and “inactive”.

As for `COCCNC(=O)c1ccc(NCc2ccncc2)c2c(=O)c3cccc(OC)c3[nH]c12`, the IC50 in experiment [1] is above 50 µM. Besides, the inhibition result in experiment [2] is “inactive”. Consider `COc1cccc2c(=O)c3c(NCc4ccncc4)ccc(C(=O)NCCCN(C)C)c3[nH]c12`, for which the IC50 in experiment [1] turned out to be 11.9 µM. Moreover, the inhibition result in experiment [2] is “Active”. Consider `COCCNC(=O)c1ccc(N(Cc2ccccn2)Cc2ccccn2)c2c(=O)c3cccc(C)c3[nH]c12`, for which the IC50 in experiment [1] came to 11.2 µM. Further, the inhibition entry in experiment [2] is “inactive”. `COc1cccc2c1C(=O)c1c(O)c3c(c(O)c1C2=O)C[C@@](O)(C(=O)CO)C[C@@H]3O[C@H]1C[C@H](N)[C@H](O)[C@H](C)O1` [DOXORUBICIN]: in experiment [1], 0.55 µM corresponded to half-maximal inhibition (IC50).

On to `COCCNC(=O)c1ccc(NCc2ccccn2)c2c(=O)c3cccc(C)c3[nH]c12`, for which, in experiment [1], the IC50 was above 50 µM. In addition, the inhibition result in experiment [2] was “inactive”. In turn, `CN(C)CCNC(=O)c1ccc(NCc2ccncc2)c2c(=O)c3ccccc3[nH]c12` had an IC50 in experiment [1] of 6.33 µM. The inhibition result in experiment [2] was “Active”. Molecule `Cc1cccc2c(=O)c3c(NCc4cccnc4)ccc(C(=O)NCCCN(C)C)c3[nH]c12` gave an IC50 in experiment [1] of 11.8 µM. Further, in experiment [2], the inhibition entry was “Active”. For `Cc1cccc2c(=O)c3c(NCc4cccnc4)ccc(C(=O)NCCN(C)C)c3[nH]c12`, the IC50 in experiment [1] was 1.09 µM. In experiment [2], the inhibition result was “Active”. Consider `Cc1cccc2c(=O)c3c(NCc4ccccn4)ccc(C(=O)NCCCN(C)C)c3[nH]c12`, for which half-maximal inhibition in experiment [1] (IC50) required 6.45 µM. Further, the inhibition entry in experiment [2] was “Active”. Regarding `COc1cccc2c(=O)c3c(NCc4cccnc4)ccc(C(=O)NCCCN(C)C)c3[nH]c12`, it took 11.3 µM to reach half-maximal inhibition in experiment [1] (IC50). For the same molecule, the inhibition entry in experiment [2] is “Active”. For the molecule `COc1cccc2c(=O)c3c(NCc4ccccn4)ccc(C(=O)NCCN(C)C)c3[nH]c12`, the IC50 in experiment [1] amounted to 2.28 µM. In addition, in experiment [2], the inhibition result is “Active”. Regarding `COc1cccc2c(=O)c3c(NCc4ccncc4)ccc(C(=O)NCCCCN(C)C)c3[nH]c12`, in experiment [1], it took 6.07 µM to reach half-maximal inhibition (IC50). Moreover, the inhibition result in experiment [2] is “Active”. As for `COc1cccc2c(=O)c3c(NCc4cccnc4)ccc(C(=O)NCCN(C)C)c3[nH]c12`, the IC50 in experiment [1] came to 0.93 µM. In addition, the inhibition entry in experiment [2] was “Active”.

Turning to `CN(C)CCNC(=O)c1ccc(NCc2ccncc2)c2c(=O)c3cccc(C(F)(F)F)c3[nH]c12`, the concentration for half-maximal inhibition (IC50) in experiment [1] was 0.89 µM. Also, the inhibition result in experiment [2] is “Active”. On to `COCCNC(=O)c1ccc(NCc2cccnc2)c2c(=O)c3cccc(OC)c3[nH]c12`, for which the IC50 in experiment [1] is above 50 µM. Besides, in experiment [2], the inhibition result is “inactive”. In experiment [1], `COCCNC(=O)c1ccc(NCc2cccnc2)c2c(=O)c3cccc(C)c3[nH]c12` showed an IC50 above 50 µM. Also, the inhibition result in experiment [2] was “inactive”.

In turn, `COCCNC(=O)c1ccc(NCc2ccncc2)c2c(=O)c3cccc(C)c3[nH]c12` displayed an IC50 in experiment [1] above 50 µM. In experiment [2], the inhibition result is “inactive”.

In experiment [1], `COCCNC(=O)c1ccc(NCc2ccccn2)c2c(=O)c3cccc(OC)c3[nH]c12` showed an IC50 above 50 µM. Further, in experiment [2], the inhibition result was “inactive”.

(Values after ChEMBL document CHEMBL3407337, “Molecular design, synthesis and biological research of novel pyridyl acridones as potent DNA-binding and apoptosis-inducing agents” (Eur J Med Chem, 2015).)
